PAFAH1B2 inh: inhibitors of human PAFAH1B2; P68402; recombinant PAFAH1B2, FP-rhodamine activity probe, fluorescence polarization; inhibition, % at 3.39 µM; 340,000 tested, 1.2% active;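 active = inhibition above the mean of all tested compounds plus 3 SD, cut at about 24% in these data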;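 note: 0% = enzyme with DMSO and 100% = wells lacking PAFAH1B2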
Apaf1 inhib: blocks human Apaf-1 apoptosome activity | inhibition, % at 20 µM | AID 489030 | O14727 | reconstituted apoptosome caspase-3 activity, DEVD-Rh110 fluorescence | 330,000 tested, 0.71% active; active = inhibition of at least 40% at 20 µM;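 note: plate controls were DMSO wells for no effect and DEVD-CHO caspase inhibitor wells for full effect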
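System – cell-free apoptosome with Apaf-1, procaspase-3 and caspase-9 · Buffer or medium – pH 7.5 Hepes buffer with CHAPS, BSA, DTT · Also added – cytochrome c with DEVD-Rh110 · Times – 30 min compound preincubation, 50 min activation, room temperature · Technique – Rh110 fluorescence intensity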
TDP2 inh: TDP2 (human) inhibition, absorbance primary screen; recombinant TDP2, T5PNP hydrolysis, p-nitrophenol absorbance 415 nm; O95551; inhibition, % at 12.8 µM; 370,000 tested, 0.34% active;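 active = inhibition above the mean of all tested compounds plus 3 SD, set per campaign, cut at about 25% in these data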;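 note: 0% = DMSO with enzyme and 100% = buffer with substrate but no TDP2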
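test system = human TDP2 enzyme | input = TDP2 enzyme at 120 nM final | medium = 50 mM Tris-HCl pH 7.5 with Mg2+, KCl, DTT, BSA | also added = T5PNP substrate, 5 mM | times = 2 h at 37 °C | technique = epi absorbance | benchmarks = high control without enzyme, low control DMSO plus TDP2 | replication = each compound tested once, singlicate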
PAFAH2 inh: PAFAH2 (human) inhibition | Q99487 | inhibition, % at 3.39 µM | recombinant PAFAH2, FP-rhodamine activity probe, fluorescence polarization | AID 492956 | 340,000 tested, 0.99% active;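 active = inhibition above the mean over all tested compounds plus 3 SD, cut at about 30% in these data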;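 note: inhibitors block probe labeling of enzyme so polarization drops; 0% = enzyme with DMSO and 100% = wells lacking PAFAH2 protein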
PAFAH1B3 inh: inhibitors of human PAFAH1B3 | Q15102 | recombinant PAFAH1B3, FP-rhodamine probe, fluorescence polarization | inhibition, % at 3.39 µM | 340,000 tested, 0.28% active | AID 492972;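 active = inhibition above the screen-wide average of all tested compounds plus 3 SD, cut at about 25% in these data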;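 note: 0% = enzyme with DMSO only and 100% = wells lacking PAFAH1B3 protein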
Apaf-1 inh conf2: Apaf-1 inhibition, single-dose confirmed; shares compounds with Apaf1 inhib; reconstituted apoptosome, caspase-3 DEVD-Rh110 fluorescence; inhibition, % at 20 µM; 1,800 tested, 25% active; AID 504614;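 active = mean inhibition of at least 40% at 20 µM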;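 note: plate controls were DMSO wells for no effect and DEVD-CHO caspase inhibitor control wells for full effect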
Rh110 interf inh: counter-screen for Apaf-1 inhibitors: fluorescence interference. Rh110 fluorescence interference, quenched caspase reaction. 1,800 tested, under 10 active. activation (fluorescence interference), % at 20 µM. shares compounds with Apaf1 inhib. AID 504615;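 active = signal rise of 40% or more at 20 µM, treated as a fluorescence artifact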
Fluor interf inh: shows fluorescence interference in the Apaf-1 inhibitor assay format; shares compounds with Apaf1 inhib; fluorescence interference counterscreen, Apaf-1 assay format; IC50, µM; 460 tested, under 10 active; AID 588538; call rule not given here
The depositor's hits bear a star; nt = no result given. In the library only some 2.3% were active in any assay of this set; here they are far more common.

SMILES	PAFAH1B2 inh	Apaf1 inhib	TDP2 inh	PAFAH2 inh	PAFAH1B3 inh	Apaf-1 inh conf2	Rh110 interf inh	others
CC1=CC2=NC(=O)/C(=C\c3ccc(-c4cccc(Cl)c4)o3)C(=N)N2O1	-10.0	-11.0	-2.9	-18.9	-6.1	nt	nt
O=C(OCC(=O)N1CCN(C(=O)c2ccco2)CC1)c1cc(-c2ccc(Cl)c(Cl)c2Cl)nc2ccccc12	2.1	30.7	-1.3	-12.2	-3.6	nt	nt
CC(=O)c1cc(O)c2ccccc2c1O	10.6	58.0*	42.2*	19.6	19.2	10.7	2.6
Cc1[nH]n(-c2ccccc2)c(=O)c1N=Nc1cccc(S(=O)(=O)N2CCOCC2)c1	2.6	45.7*	2.1	-2.8	1.9	8.8	2.2
COc1ccc(-c2nnc3n2N=C(c2cccc([N+](=O)[O-])c2)CS3)cc1	nt	nt	-8.4	nt	nt	nt	nt
COc1ccc(/C=N/Nc2cc(C)nc3ccc(Br)cc23)cc1	7.9	55.5*	-18.7	-3.4	8.0	23.9	-1.0
Fc1ccccc1NC(=S)Nc1cccc2cnccc12	0.1	97.4*	4.9	-2.8	8.6	11.7	-4.0
COCC(=O)O[C@]1(CCN(C)CCCc2nc3ccccc3[nH]2)CCc2cc(F)ccc2[C@@H]1C(C)C	1.6	54.3*	1.7	-1.9	9.2	22.9	3.6
COc1ccc(S[C@]2(C(=O)N3CCOCC3)CC(=O)N(C(=O)C3CC3)[C@@H]2c2ccc(OC)cc2)cc1	nt	nt	5.1	nt	nt	nt	nt
Cc1cc(/C=N/n2cnnc2)c(C)n1-c1ccc(OCc2ccc(Cl)cc2Cl)cc1	1.6	45.6*	nt	-5.6	-3.9	27.8	6.4
Cc1cc2ccccc2n1CCNC(=O)C1CCCCC1	1.3	44.2*	-3.6	-11.8	1.5	8.3	7.2
CCOC(=O)Nc1cc(=O)c([N+](=O)[O-])c(N)[nH]1	nt	nt	-6.2	nt	nt	nt	nt
CC(=O)N1CCN(C2=Nc3cccc4cccc2c34)CC1	2.5	80.1*	6.0	9.6	-4.0	5.9	-1.2
OCCN1CCN(CCCN2c3ccccc3Sc3ccc(Cl)cc32)CC1	0.0	45.7*	-5.1	3.3	-2.8	4.7	7.8
O=C(NCc1ccccc1)C(=O)NCC1OCCCN1S(=O)(=O)c1cccs1 (stereo not drawn)	14.6	4.7	-2.3	2.2	-5.3	nt	nt
Cc1cc(C)c2sc(N(CCN(C)C)C(=O)CCS(=O)(=O)c3ccccc3)nc2c1	-4.3	52.5*	8.3	-2.9	14.1	7.5	6.8
CC(C)C[C@H]1COc2cccc(N3CCSCC3)c2S(=O)(=O)N1C	nt	nt	4.2	nt	nt	nt	nt
O=C(COC(=O)C1CC1)Nc1ncc(C(F)(F)F)cc1Cl	3.4	-1.3	6.9	13.4	-0.3	nt	nt
COc1ccc(Cn2cc(COC(=O)Nc3ccc(F)cc3)nn2)cc1	nt	nt	5.3	nt	nt	nt	nt
COc1ccc(C2=Nn3c(nnc3-c3ccccc3F)SC2)cc1OC1CCCC1	4.2	47.3*	-8.7	9.9	6.4	23.4	8.8
O=C(COC(=O)c1cccc(S(=O)(=O)N2CCCC2)c1)Nc1ccccc1Cl	-0.6	3.9	-0.7	29.5	2.9	nt	nt
O=C(COC(=O)c1ccc(Br)o1)NC1CCCc2ccccc21 (stereo not drawn)	-2.7	-8.4	4.8	3.7	-2.3	nt	nt
CN1CCN(CCc2nc3cc(NC(=O)COc4ccccc4)ccc3n2C)CC1	4.1	57.4*	-3.6	-11.3	6.6	21.0	3.2
CN1CCN(S(=O)(=O)c2cccc(C(=O)Oc3ccc(C(C)(C)C)cc3)c2)CC1	16.3	40.0	0.6	11.9	0.3	14.9	5.8
COc1ccc(C(C)(C)C)cc1NC(=O)CNc1cccc2ccccc12	6.1	43.8*	9.3	5.1	11.7	28.8	7.0

Screens deposited in PubChem BioAssay by several laboratories.
